Here are results for 1 compound from ChEMBL document CHEMBL4312027, “Synthesis, characterization, and biological activity of a triphenylphosphonium-containing imidazolium salt against select bladder cancer cell lines” (Eur J Med Chem, 2020).

Activity calls are given as the source filed them. No cut-off for these calls is given here.

The GI50 is the concentration at which growth is held to half of that of the control. A high value points to lower sensitivity of the cells.

For one assay, the system named is Mus musculus. In words: Antitumor activity against anesthetized BBN-induced bladder tumor mouse model assessed as increase in cleaved caspase 3 level in necrotic region at 1500 uM administered via intravesical instillation treated for 1 hr administered as 2 doses at 24 hrs interval and measured at 24 hrs after final treatment by hematoxylin and eosin staining based immunohistochemical analysis. Type of assay: functional, organism-based.

Assay [1] deals with UMUC3. In words: Anticlonogenic activity against human UM-UC-3 cells assessed as no colony formation at 250 to 500 uM incubated for 1 hr measured after culturing in normal medium for 10 days by crystal violet staining assay. It is filed as functional, cell-based. The method in brief: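 Cells seeded at 500/well, treated 24 h later with 250 or 500 μM drug or vehicle for 1 h. Cells were then grown in normal media for 10 days, stained with 0.5% crystal violet in 20% MeOH/water at 4 °C for 5 min, washed, dried and imaged. Run in triplicate.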

Another assay has as its system NCI-H522. The assay is described as follows: Growth inhibition of human NCI-H522 cells assessed as growth percent at 10 uM incubated for 48 hrs by sulforhodamine B assay relative to control. Type of assay: functional. To be noted: NCI-H522, 48 h, read-out: Activity.
In assay [2] the test system is RT-112. The assay is described as follows: Growth inhibition of human RT112 cells at 500 uM by Celltiter-Glo luminescent cell viability assay. Conditions: TDE = time-dependent effect. It is filed as functional, cell-based. The method in brief:
(§1)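 Cells seeded 10000/well, 24 h, then exposed in ATCC-recommended medium to 62.5–2000 μM (two-fold steps) or vehicle for the set time (5–60 min), then normal medium. After 24 h, plates equilibrated 30 min at room temperature, CellTiter-Glo added, 2 min at room temperature, luminescence read. Survival relative to vehicle control; quadruplicate.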
On the technique in general: Cellular ATP, detected with luciferase, serves as a proxy for viable cell number.

For another assay, the system named is SK-OV-3. The assay is described as follows: Growth inhibition of human SKOV3 cells assessed as growth percent at 10 uM incubated for 48 hrs by sulforhodamine B assay relative to control. To be noted: SK-OV-3, 48 h, read-out: Activity. Type of assay: functional. In general terms: In SRB staining, fixed cells bind dye roughly in proportion to their protein.
In another assay the test system is TCC-SUP. In words: Growth inhibition of human TCCSUP cells measured after 1 hr by Celltiter-Glo luminescent cell viability assay. Type of assay: functional. The gist of the method: as §1
The test system of another assay is SW-620. In words: Growth inhibition of human SW620 cells assessed as growth percent at 10 uM incubated for 48 hrs by sulforhodamine B assay relative to control. Conditions: SW-620, 48 h, read-out: Activity. It is filed as functional.
For assay [3], the system named is RT-112. In words: Induction of apoptosis in human RT112 cells assessed as increase in PARP cleavage at 500 uM incubated for 1 hr measured at 24 hrs after treatment by Western blot analysis. It is filed as functional, cell-based. The gist of the method: (§2)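 RT112 seeded 300,000/well; after 24 h, 250 or 500 μM or vehicle. Cells plus floating debris harvested immediately or 24 h after treatment, lysed in RIPA with protease inhibitors. About 30 μg protein heated 10 min at 95 °C with DTT, run on SDS-PAGE. Immunoblotted for PARP and caspase 9, Ran as loading control, ECL detection.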

Another assay concerns SK-MEL-28. In words: Growth inhibition of human SK-MEL-28 cells assessed as growth percent at 10 uM incubated for 48 hrs by sulforhodamine B assay relative to control. Type of assay: functional. Conditions: SK-MEL-28, 48 h, read-out: Activity.
The subject of a further assay is SR. In words: Growth inhibition of human SR cells assessed as growth percent at 10 uM incubated for 48 hrs by sulforhodamine B assay relative to control. It is filed as functional. To be noted: read-out: Activity.
Assay [4] relates to UMUC3. The assay is described as follows: Growth inhibition of human UM-UC-3 cells measured after 1 hr by Celltiter-Glo luminescent cell viability assay. Type of assay: functional. To be noted: UMUC3, 1 h. The method in brief: as §1
In assay [5] the test system is RT-112. The assay is described as follows: Induction of apoptosis in human RT112 cells assessed as caspase 9 cleavage at 250 to 500 uM incubated for 1 hr and measured at 24 hrs after treatment by Western blot analysis. Type of assay: functional, cell-based. The method in brief:
as §2
In general terms: Immunoblotting shows a protein as a band on a membrane.

The test system of a further assay is MDA-MB-231. The assay is described as follows: Growth inhibition of human MDA-MB-231 cells assessed as growth percent at 10 uM incubated for 48 hrs by sulforhodamine B assay relative to control. It is filed as functional. Conditions: MDA-MB-231, 48 h, read-out: Activity.
The next assay deals with BT-549. In words: Growth inhibition of human BT549 cells assessed as growth percent at 10 uM incubated for 48 hrs by sulforhodamine B assay relative to control. Type of assay: functional. Conditions: BT-549, 48 h, read-out: Activity.
The subject of assay [6] is RT-112. The assay is described as follows: Growth inhibition of human RT112 cells at 250 uM measured after 5 to 60 mins by Celltiter-Glo luminescent cell viability assay. It is filed as functional, cell-based.
In another assay the test system is 5637. In words: Growth inhibition of human 5637 cells measured after 1 hr by Celltiter-Glo luminescent cell viability assay. It is filed as functional. Conditions: Homo sapiens, 5637, 1 h. The method in brief: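 Seeded at 10000 cells/well and grown 24 h, then exposed to 62.5–2000 μM (two-fold steps) or vehicle in growth medium for 1 h. Medium was replaced with normal medium for 24 h before CellTiter-Glo luminescence was read. Survival was expressed relative to vehicle, with quadruplicate wells, and GI50 was calculated.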

The subject of the next assay is PC-3. In words: Growth inhibition of human PC3 cells assessed as growth percent at 10 uM incubated for 48 hrs by sulforhodamine B assay relative to control. Type of assay: functional. To be noted: PC-3, 48 h, read-out: Activity.
Assay [7] has as its system UMUC3. The assay is described as follows: Cell cycle arrest in human UM-UC-3 cells assessed as increase in cell accumulation at sub-G1 phase at 250 to 500 uM incubated for 1 hr measured after culturing in normal medium for 24 hrs by propidium iodide/RNase staining based FACScan flow cytometry analysis. Type of assay: functional. The gist of the method: (§3)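 Seeded at 300,000 cells/well in triplicate per treatment; 24 h later exposed to 250 or 500 μM or vehicle for 1 h. After 24 h in normal media, media plus cells were collected, washed, fixed in cold 70% ethanol (4 °C, 30 min), treated with phosphate citric acid buffer, stained with PI/RNase and gated for sub-G1 by flow cytometry.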

Another assay concerns RT-4. In words: Growth inhibition of human RT4 cells at 500 uM by Celltiter-Glo luminescent cell viability assay. It is filed as functional, cell-based. To be noted: TDE = time-dependent effect. The gist of the method: as §1
The test system of assay [8] is RT-112. The assay is described as follows: Cell cycle arrest in human RT112 cells assessed as increase in cell accumulation at sub-G1 phase at 250 uM incubated for 1 hr measured after culturing in normal medium for 24 hrs by propidium iodide/RNase staining based FACScan flow cytometry analysis. It is filed as functional. The method in brief: as §3

Regarding `[Br-].[Br-].c1ccc([P+](CCCc2n(Cc3ccc4ccccc4c3)c3ccccc3[n+]2Cc2ccc3ccccc3c2)(c2ccccc2)c2ccccc2)cc1`, the result in the assay with Mus musculus, with RT-112 [3], in the assay on UMUC3 [7] and in the assay on RT-112 [8] was Active. In the assay on UMUC3 [1], the inhibition entry is “Active”. Also, the growth at 10 µM in the assay with NCI-H522 amounted to 60.2%; in the assay with SK-OV-3, 84.5%; in the assay with SW-620, 35.2%; with SK-MEL-28, 37.1%; in the assay with SR it was 30.8%; in the assay with MDA-MB-231, 51%. The growth at 10 µM in the assay with BT-549 stood at 68.1%; in the assay with PC-3 it was 67.5%. Moreover, the “growth inhibition (GI)” value in the assay on RT-112 [2] and in the assay on RT-4 was “Tde” in each case. For the same compound, the GI50 stood at 240 µM in the assay with TCC-SUP, 80 µM in the assay on UMUC3 [4] and 200 µM with 5637. The result in the assay on RT-112 [5] was inactive. The “growth inhibition (GI)” value in the assay on RT-112 [6] was “Active”.
